In ChEMBL document CHEMBL1143237, “Sulfonamide-1,2,4-triazole derivatives as antifungal and antibacterial agents: synthesis, biological evaluation, lipophilicity, and conformational studies” (Bioorg Med Chem, 2008):
≈ marks a conversion by molar mass, not a printed value.

Legend:
[1] = Partition coefficient, log P of the compound; format: physicochemical; settings: octanol/water
Outline: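 Calculated, not measured: AlogP, IAlogP, ClogP, Cosmo logP, mlogP, Kowwin and XlogP were computed and averaged.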

Enterobacter cloacae = assay: Antibacterial activity against Enterobacter cloacae after 24 hrs by microdilution test; format: functional
Outline: (§1)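 Broth microdilution in LB medium in 96-well plates. Inoculum 1.0 × 10⁴ CFU per well, from a suspension set to 1.0 × 10⁵ CFU/ml in sterile saline. Compounds at […] µg/ml. Incubation 24 h at 28 °C. MIC is the lowest concentration with no visible growth under a binocular microscope. MBC by subculturing 2 µl into fresh broth for a further 72 h. OD540 read against blank. DMSO negative control.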

Salmonella enteritidis = assay: Antibacterial activity against Salmonella enteritidis ATCC 13076 after 24 hrs by microdilution test; format: functional, Salmonella enterica subsp. enterica serovar Enteritidis; settings: Salmonella enterica, ATCC 13076, 24 h; outline: as §1
Salmonella typhimurium = assay: Antibacterial activity against Salmonella Typhimurium ATCC 13311 after 24 hrs by microdilution test; format: functional, Salmonella enterica subsp. enterica serovar Typhimurium; settings: Salmonella enterica, ATCC 13311, 24 h; outline: as §1
[2] = system: Staphylococcus epidermidis; assay: Antibacterial activity against Staphylococcus epidermidis ATCC 12228 after 24 hrs by microdilution test; format: functional; settings: ATCC 12228, 24 h; outline: as §1
Micrococcus luteus = assay: Antibacterial activity against Micrococcus flavus ATCC 10240 after 24 hrs by microdilution test; format: functional; settings: ATCC 10240, 24 h; outline: as §1
Escherichia coli = assay: Antibacterial activity against Escherichia coli ATCC 35210 after 24 hrs by microdilution test; format: functional; settings: ATCC 35210, 24 h; outline: as §1
Aspergillus flavus = assay: Antifungal activity against Aspergillus flavus ATCC 9643 after 72 hrs by microdilution test; format: functional; settings: ATCC 9643, 72 h
Outline: (§2)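 Modified microdilution in malt broth. Spores were washed from malt agar with sterile 0.85% saline containing 0.1% Tween 80 and adjusted to about 1.0 × 10⁵ per well. Compounds were dissolved in DMSO and tested at […] µg/ml. Incubation 72 h at 28 °C. MIC is the lowest concentration with no visible growth under a binocular microscope. MFC by 2 µl subculture and a further 72 h at 28 °C.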

Trichoderma viride = assay: Antifungal activity against Trichoderma viride IAM 5061 after 72 hrs by microdilution test; format: functional; outline: as §2
Talaromyces funiculosus = assay: Antifungal activity against Penicillium funiculosum ATCC 36839 after 72 hrs by microdilution test; format: functional; settings: ATCC 36839, 72 h; outline: as §2
Aspergillus versicolor = assay: Antifungal activity against Aspergillus versicolor ATCC 11730 after 72 hrs by microdilution test; format: functional; settings: ATCC 11730, 72 h; outline: as §2
Aspergillus ochraceus = assay: Antifungal activity against Aspergillus ochraceus ATCC 12066 after 72 hrs by microdilution test; format: functional; settings: ATCC 12066, 72 h; outline: as §2
Aspergillus niger = assay: Antifungal activity against Aspergillus niger ATCC 6275 after 72 hrs by microdilution test; format: functional; settings: ATCC 6275, 72 h; outline: as §2
Bacillus cereus = assay: Antibacterial activity against Bacillus cereus ATCC 10907 after 24 hrs by microdilution test; settings: ATCC 10907, 24 h

| Compound | logP [1] | MBC (Enterobacter cloacae) [µg/mL] | MIC (Enterobacter cloacae) [µg/mL] | MBC (Salmonella enteritidis) [µg/mL] | MIC (Salmonella enteritidis) [µg/mL] | MBC (Salmonella typhimurium) [µg/mL] | MIC (Salmonella typhimurium) [µg/mL] | MBC [2] [µg/mL] | MIC [2] [µg/mL] | MBC (Micrococcus luteus) [µg/mL] | MIC (Micrococcus luteus) [µg/mL] | MBC (Escherichia coli) [µg/mL] | MIC (Escherichia coli) [µg/mL] | MFC (Aspergillus flavus) [µg/mL] | MIC (Aspergillus flavus) [µg/mL] | MFC (Trichoderma viride) [µg/mL] | MIC (Trichoderma viride) [µg/mL] | MFC (Talaromyces funiculosus) [µg/mL] | MIC (Talaromyces funiculosus) [µg/mL] | MFC (Aspergillus versicolor) [µg/mL] | also measured |
| --- | --- | --- | --- | --- | --- | --- | --- | --- | --- | --- | --- | --- | --- | --- | --- | --- | --- | --- | --- | --- | --- |
| COc1cc(Cc2n[nH]c(=S)n2-c2ccccc2)c(S(=O)(=O)N(C)C)cc1OC | 1.72 | 100 (≈ 230 µM) | 100 (≈ 230 µM) | 150 (≈ 345 µM) | 150 (≈ 345 µM) | 150 (≈ 345 µM) | 100 (≈ 230 µM) | 150 (≈ 345 µM) | 150 (≈ 345 µM) | 150 (≈ 345 µM) | 150 (≈ 345 µM) | 150 (≈ 345 µM) | 100 (≈ 230 µM) | 100 (≈ 230 µM) | 50 (≈ 115 µM) | 100 (≈ 230 µM) | 50 (≈ 115 µM) | 100 (≈ 230 µM) | 100 (≈ 230 µM) | 150 (≈ 345 µM) | MIC (Aspergillus versicolor): 100 µg/mL (≈ 230 µM); MFC (Aspergillus ochraceus): 150 µg/mL (≈ 345 µM); MIC (Aspergillus ochraceus): 100 µg/mL (≈ 230 µM); MFC (Aspergillus niger): 150 µg/mL (≈ 345 µM); MIC (Aspergillus niger): 100 µg/mL (≈ 230 µM); MBC (Bacillus cereus): 150 µg/mL (≈ 345 µM); MIC (Bacillus cereus): 150 µg/mL (≈ 345 µM) |
| COc1cc(Cc2n[nH]c(=S)n2-c2ccc(Cl)cc2)c(S(=O)(=O)N2CCOCC2)cc1OC | 2.25 | 100 (≈ 196 µM) | 100 (≈ 196 µM) | 150 (≈ 294 µM) | 150 (≈ 294 µM) | 150 (≈ 294 µM) | 100 (≈ 196 µM) | 150 (≈ 294 µM) | 150 (≈ 294 µM) | 150 (≈ 294 µM) | 150 (≈ 294 µM) | 150 (≈ 294 µM) | 100 (≈ 196 µM) | 150 (≈ 294 µM) | 100 (≈ 196 µM) | 150 (≈ 294 µM) | 100 (≈ 196 µM) | 150 (≈ 294 µM) | 100 (≈ 196 µM) | 150 (≈ 294 µM) | MIC (Aspergillus versicolor): 100 µg/mL (≈ 196 µM); MFC (Aspergillus ochraceus): 150 µg/mL (≈ 294 µM); MIC (Aspergillus ochraceus): 100 µg/mL (≈ 196 µM); MFC (Aspergillus niger): 150 µg/mL (≈ 294 µM); MIC (Aspergillus niger): 150 µg/mL (≈ 294 µM); MBC (Bacillus cereus): 150 µg/mL (≈ 294 µM); MIC (Bacillus cereus): 150 µg/mL (≈ 294 µM) |
| COc1cc(Cc2n[nH]c(=S)n2-c2ccc(Cl)cc2)c(S(=O)(=O)N2CCCCC2)cc1OC | 3.31 | 100 (≈ 196 µM) | 100 (≈ 196 µM) | 150 (≈ 295 µM) | 150 (≈ 295 µM) | 150 (≈ 295 µM) | 100 (≈ 196 µM) | 150 (≈ 295 µM) | 150 (≈ 295 µM) | 150 (≈ 295 µM) | 150 (≈ 295 µM) | 150 (≈ 295 µM) | 100 (≈ 196 µM) | 150 (≈ 295 µM) | 100 (≈ 196 µM) | 150 (≈ 295 µM) | 100 (≈ 196 µM) | 150 (≈ 295 µM) | 100 (≈ 196 µM) | 150 (≈ 295 µM) | MIC (Aspergillus versicolor): 100 µg/mL (≈ 196 µM); MFC (Aspergillus ochraceus): 150 µg/mL (≈ 295 µM); MIC (Aspergillus ochraceus): 100 µg/mL (≈ 196 µM); MFC (Aspergillus niger): 150 µg/mL (≈ 295 µM); MIC (Aspergillus niger): 100 µg/mL (≈ 196 µM); MBC (Bacillus cereus): 150 µg/mL (≈ 295 µM); MIC (Bacillus cereus): 150 µg/mL (≈ 295 µM) |
| COc1cc(Cc2n[nH]c(=S)n2-c2ccccc2)c(S(=O)(=O)N2CCCCC2)cc1OC | 2.63 | 100 (≈ 211 µM) | 100 (≈ 211 µM) | 150 (≈ 316 µM) | 150 (≈ 316 µM) | 150 (≈ 316 µM) | 100 (≈ 211 µM) | 150 (≈ 316 µM) | 150 (≈ 316 µM) | 150 (≈ 316 µM) | 150 (≈ 316 µM) | 150 (≈ 316 µM) | 100 (≈ 211 µM) | 150 (≈ 316 µM) | 100 (≈ 211 µM) | 150 (≈ 316 µM) | 100 (≈ 211 µM) | 150 (≈ 316 µM) | 100 (≈ 211 µM) | 150 (≈ 316 µM) | MIC (Aspergillus versicolor): 100 µg/mL (≈ 211 µM); MFC (Aspergillus ochraceus): 150 µg/mL (≈ 316 µM); MIC (Aspergillus ochraceus): 100 µg/mL (≈ 211 µM); MFC (Aspergillus niger): 150 µg/mL (≈ 316 µM); MIC (Aspergillus niger): 100 µg/mL (≈ 211 µM); MBC (Bacillus cereus): 150 µg/mL (≈ 316 µM); MIC (Bacillus cereus): 150 µg/mL (≈ 316 µM) |
| CCN(CC)S(=O)(=O)c1cc(OC)c(OC)cc1Cc1n[nH]c(=S)n1-c1ccc(Cl)cc1 | 3.15 | 100 (≈ 201 µM) | 100 (≈ 201 µM) | 150 (≈ 302 µM) | 150 (≈ 302 µM) | 150 (≈ 302 µM) | 150 (≈ 302 µM) | 150 (≈ 302 µM) | 150 (≈ 302 µM) | 150 (≈ 302 µM) | 150 (≈ 302 µM) | 150 (≈ 302 µM) | 100 (≈ 201 µM) | 150 (≈ 302 µM) | 100 (≈ 201 µM) | 100 (≈ 201 µM) | 50 (≈ 101 µM) | 150 (≈ 302 µM) | 100 (≈ 201 µM) | 150 (≈ 302 µM) | MIC (Aspergillus versicolor): 100 µg/mL (≈ 201 µM); MFC (Aspergillus ochraceus): 150 µg/mL (≈ 302 µM); MIC (Aspergillus ochraceus): 100 µg/mL (≈ 201 µM); MFC (Aspergillus niger): 150 µg/mL (≈ 302 µM); MIC (Aspergillus niger): 100 µg/mL (≈ 201 µM); MBC (Bacillus cereus): 150 µg/mL (≈ 302 µM); MIC (Bacillus cereus): 150 µg/mL (≈ 302 µM) |
